The target of assay [1] is Calcium/calmodulin-dependent protein kinase type 1 (Homo sapiens) (UniProt Q14012). Kind of assay: Inhibition of CAMK1 (unknown origin) at 1 uM relative to control. The essentials: (§1)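 Single-point screen of each compound against a panel of 59 protein kinases, at 1 or 10 μM. The panel data are also summarised as a rescaled geometric mean selectivity score.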
Assay [2] concerns the target T1, Serine/threonine-protein kinase BRSK2 (Homo sapiens) (UniProt Q8IWQ3).
T1 sequence (whole entry): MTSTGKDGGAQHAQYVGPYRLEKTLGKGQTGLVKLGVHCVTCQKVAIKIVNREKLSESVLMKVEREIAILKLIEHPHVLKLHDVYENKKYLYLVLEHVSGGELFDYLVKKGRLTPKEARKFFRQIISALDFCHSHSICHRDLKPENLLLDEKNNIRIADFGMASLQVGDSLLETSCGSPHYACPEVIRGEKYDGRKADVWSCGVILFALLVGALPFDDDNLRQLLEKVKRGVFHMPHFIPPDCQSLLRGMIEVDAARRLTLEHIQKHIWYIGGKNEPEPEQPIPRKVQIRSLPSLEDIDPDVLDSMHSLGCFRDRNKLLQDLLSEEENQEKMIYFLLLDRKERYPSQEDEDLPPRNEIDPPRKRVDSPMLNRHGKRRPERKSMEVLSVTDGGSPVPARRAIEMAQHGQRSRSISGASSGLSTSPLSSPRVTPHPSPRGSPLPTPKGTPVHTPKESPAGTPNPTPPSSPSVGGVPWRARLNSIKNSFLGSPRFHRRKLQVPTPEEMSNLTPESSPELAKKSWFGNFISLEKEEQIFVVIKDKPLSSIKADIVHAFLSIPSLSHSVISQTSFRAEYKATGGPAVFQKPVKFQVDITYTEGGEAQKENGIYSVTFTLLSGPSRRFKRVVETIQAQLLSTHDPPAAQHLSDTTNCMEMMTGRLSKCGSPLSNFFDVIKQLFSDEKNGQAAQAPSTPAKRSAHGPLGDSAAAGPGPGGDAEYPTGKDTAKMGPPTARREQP
Put plainly: Inhibition of BRSK2 (unknown origin) at 1 uM relative to control. The essentials: as §1

The target of assay [3] is T2, Protein kinase C zeta type (Homo sapiens) (UniProt Q05513).
T2 sequence (whole entry): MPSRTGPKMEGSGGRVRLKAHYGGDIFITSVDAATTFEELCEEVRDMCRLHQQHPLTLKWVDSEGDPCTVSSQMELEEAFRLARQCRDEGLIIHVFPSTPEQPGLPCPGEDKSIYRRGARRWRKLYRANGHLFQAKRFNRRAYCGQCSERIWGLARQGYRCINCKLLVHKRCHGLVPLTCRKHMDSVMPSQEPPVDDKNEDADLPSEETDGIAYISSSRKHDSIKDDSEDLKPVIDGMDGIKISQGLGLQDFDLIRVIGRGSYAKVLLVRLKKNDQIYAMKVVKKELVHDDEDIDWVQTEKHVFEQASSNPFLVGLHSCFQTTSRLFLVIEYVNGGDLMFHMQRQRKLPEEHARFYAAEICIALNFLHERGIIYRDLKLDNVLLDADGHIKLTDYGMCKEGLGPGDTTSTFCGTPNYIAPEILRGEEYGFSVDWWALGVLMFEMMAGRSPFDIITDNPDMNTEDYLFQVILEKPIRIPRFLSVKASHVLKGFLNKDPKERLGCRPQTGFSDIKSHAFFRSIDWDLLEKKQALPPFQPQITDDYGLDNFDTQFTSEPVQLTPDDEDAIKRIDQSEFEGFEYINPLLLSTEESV
Kind of assay: Inhibition of PKCz (unknown origin) at 1 uM relative to control. The essentials:
(§2)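 Single-concentration screen of each compound against a 59-protein-kinase panel, run at 10 µM or 1 µM. Activity relative to control is shown as a heat map across the panel.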

Assay [4] addresses Mitogen-activated protein kinase 8 (Homo sapiens) (UniProt P45983). Kind of assay: Inhibition of JNK1 (unknown origin) at 1 uM relative to control. The essentials:
as §1

The target of assay [5] is RAC-alpha serine/threonine-protein kinase (Homo sapiens) (UniProt P31749). Kind of assay: Inhibition of PKBa (unknown origin) at 1 uM relative to control. The procedure, abridged: as §2
RAC-alpha serine/threonine-protein kinase (Homo sapiens), sequence (P31749 whole entry): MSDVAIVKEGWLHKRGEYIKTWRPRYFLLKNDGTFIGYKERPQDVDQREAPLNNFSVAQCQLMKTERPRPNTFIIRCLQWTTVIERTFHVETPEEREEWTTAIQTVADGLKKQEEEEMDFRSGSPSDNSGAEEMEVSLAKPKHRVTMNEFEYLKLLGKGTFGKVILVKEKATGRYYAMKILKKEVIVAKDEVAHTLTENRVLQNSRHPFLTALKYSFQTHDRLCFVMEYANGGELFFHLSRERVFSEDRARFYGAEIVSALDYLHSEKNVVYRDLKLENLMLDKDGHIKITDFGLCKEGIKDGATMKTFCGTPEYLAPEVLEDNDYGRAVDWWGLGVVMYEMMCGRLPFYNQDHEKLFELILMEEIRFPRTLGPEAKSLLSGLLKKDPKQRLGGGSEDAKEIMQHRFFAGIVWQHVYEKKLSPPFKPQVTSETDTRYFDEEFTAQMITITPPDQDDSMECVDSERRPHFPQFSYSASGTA
In assay [6] the target is Mitogen-activated protein kinase 9 (Homo sapiens) (UniProt P45984). Kind of assay: Inhibition of JNK2 (unknown origin) at 1 uM relative to control. The essentials: as §1
Mitogen-activated protein kinase 9 (Homo sapiens), sequence (P45984 whole entry, looked up): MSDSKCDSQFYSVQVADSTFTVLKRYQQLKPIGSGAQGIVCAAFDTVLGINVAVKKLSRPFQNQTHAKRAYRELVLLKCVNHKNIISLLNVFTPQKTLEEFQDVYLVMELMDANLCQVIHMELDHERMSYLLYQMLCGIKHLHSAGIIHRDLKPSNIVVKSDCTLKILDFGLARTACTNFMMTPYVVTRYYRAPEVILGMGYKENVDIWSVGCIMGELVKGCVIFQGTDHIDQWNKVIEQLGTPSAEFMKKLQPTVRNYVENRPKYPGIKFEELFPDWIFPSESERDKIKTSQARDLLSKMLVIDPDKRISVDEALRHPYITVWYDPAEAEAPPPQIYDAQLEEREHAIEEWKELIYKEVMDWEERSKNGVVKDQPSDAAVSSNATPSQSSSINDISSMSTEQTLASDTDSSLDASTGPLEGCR
Assay [7] deals with Casein kinase 2 (Homo sapiens) (UniProt P67870+P68400+P19784+Q8NEV1). Kind of assay: Inhibition of CK2 (unknown origin) at 1 uM relative to control. It counts as protein assay. The essentials:
as §1

Assay [8] has as its target T3, Inhibitor of nuclear factor kappa-B kinase subunit beta (Homo sapiens) (UniProt O14920).
T3 sequence (whole entry): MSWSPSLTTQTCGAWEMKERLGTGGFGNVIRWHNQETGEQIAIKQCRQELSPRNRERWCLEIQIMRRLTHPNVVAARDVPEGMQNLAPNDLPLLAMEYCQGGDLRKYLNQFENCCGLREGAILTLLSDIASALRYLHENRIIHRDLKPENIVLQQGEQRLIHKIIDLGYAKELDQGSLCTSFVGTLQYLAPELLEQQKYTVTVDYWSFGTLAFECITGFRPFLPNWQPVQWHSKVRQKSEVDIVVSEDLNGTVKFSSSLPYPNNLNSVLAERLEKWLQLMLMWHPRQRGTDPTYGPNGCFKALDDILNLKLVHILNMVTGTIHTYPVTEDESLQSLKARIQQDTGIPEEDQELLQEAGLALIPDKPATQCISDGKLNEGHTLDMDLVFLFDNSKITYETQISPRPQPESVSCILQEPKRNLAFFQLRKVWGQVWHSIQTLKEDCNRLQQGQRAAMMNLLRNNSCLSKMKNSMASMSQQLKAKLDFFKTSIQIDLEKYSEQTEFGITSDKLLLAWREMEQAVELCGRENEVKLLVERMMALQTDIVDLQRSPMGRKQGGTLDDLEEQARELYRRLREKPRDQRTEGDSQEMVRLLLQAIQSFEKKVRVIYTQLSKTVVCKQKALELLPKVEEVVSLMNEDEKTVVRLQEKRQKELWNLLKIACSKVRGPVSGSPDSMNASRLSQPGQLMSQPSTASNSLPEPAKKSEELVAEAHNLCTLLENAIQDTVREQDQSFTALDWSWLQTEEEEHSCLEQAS
Kind of assay: Inhibition of IKKb (unknown origin) at 1 uM relative to control. The essentials: as §1

Mitogen-activated protein kinase 8 (Homo sapiens), sequence (P45983 whole entry): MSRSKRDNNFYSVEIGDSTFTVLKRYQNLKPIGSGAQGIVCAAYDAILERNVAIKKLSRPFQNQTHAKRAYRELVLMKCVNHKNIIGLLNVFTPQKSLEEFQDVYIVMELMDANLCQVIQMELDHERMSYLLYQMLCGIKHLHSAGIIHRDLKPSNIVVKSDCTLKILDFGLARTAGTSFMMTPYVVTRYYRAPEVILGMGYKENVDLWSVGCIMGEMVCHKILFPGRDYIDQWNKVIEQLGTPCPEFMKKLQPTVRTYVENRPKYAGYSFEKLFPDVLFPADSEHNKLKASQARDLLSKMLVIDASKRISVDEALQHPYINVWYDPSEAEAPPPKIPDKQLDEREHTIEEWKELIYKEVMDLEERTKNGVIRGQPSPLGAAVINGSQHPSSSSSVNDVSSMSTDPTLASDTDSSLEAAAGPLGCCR
Calcium/calmodulin-dependent protein kinase type 1 (Homo sapiens), sequence (Q14012 whole entry, looked up): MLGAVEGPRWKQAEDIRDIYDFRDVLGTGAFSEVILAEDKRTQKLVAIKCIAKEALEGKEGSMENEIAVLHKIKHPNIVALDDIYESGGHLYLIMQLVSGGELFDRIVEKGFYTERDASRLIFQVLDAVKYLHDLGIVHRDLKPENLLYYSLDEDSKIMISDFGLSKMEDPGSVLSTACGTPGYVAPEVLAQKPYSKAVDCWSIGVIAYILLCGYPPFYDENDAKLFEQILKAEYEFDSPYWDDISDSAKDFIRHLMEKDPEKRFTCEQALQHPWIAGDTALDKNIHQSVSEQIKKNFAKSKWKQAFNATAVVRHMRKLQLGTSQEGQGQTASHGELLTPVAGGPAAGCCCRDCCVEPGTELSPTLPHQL

As for `c1cc(-c2n[nH]c3ccnc(OC4CCOCC4)c23)cc(N2CCOCC2)n1`, the inhibition in assay [1] stood at 7%; in assay [2] it was 0%; in assay [3], 1%; in assay [4], 47%; in assay [5], 0%; in assay [6] it was 43%. Also, the inhibition in assay [7] was found to be 3%; in assay [8] it was 0%.

In the case of `CC(C)n1cc(-c2n[nH]c3ccnc(OC4CCOCC4)c23)cn1`, the inhibition in assay [1] was 36%; in assay [2], 19%; in assay [3], 14%; in assay [4], 27%; in assay [5], 0%; in assay [6], 29%. The inhibition in assay [7] was 20%; in assay [8], 3%.

These data come from ChEMBL document CHEMBL4330096, “Discovery of potent and selective 5-azaindazole inhibitors of leucine-rich repeat kinase 2 (LRRK2) - Part 1” (Bioorg Med Chem Lett, 2019).
